This is an account of results in ChEMBL document CHEMBL2034933, “New quinazolinone-pyrimidine hybrids: synthesis, anti-inflammatory, and ulcerogenicity studies” (Eur J Med Chem, 2012).

For series [1], the system named is Rattus norvegicus. Put plainly: Antiinflammatory activity in albino rat assessed as inhibition of carrageenan-induced paw edema at 100 mg/kg, po administered 1 hr prior to carrageenan-challenge measured after 0.5 hrs. Format: functional. Put shortly: (§1)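 Adult albino rats of both sexes (120–150 g), pre-hydrated with 3 ml water by gavage, five per group. Test agents suspended in distilled water with a few drops of Tween 80, given orally 1 h before sub-plantar injection of 50 µl 1% carrageenan into the right hind paw. Dial-gauge paw thickness taken at 0.5, 1, 2 and 3 h, with the left paw as reference. % inhibition = (Wc−Wt)/Wc × 100 against saline/Tween 80 controls.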

The test system of series [2] is Rattus norvegicus. Description: Antiinflammatory activity in albino rat assessed as inhibition of carrageenan-induced paw edema at 100 mg/kg, po administered 1 hr prior to carrageenan-challenge measured after 1 hr. Format: functional. Put shortly: as §1
Series [3] relates to Rattus norvegicus. Put plainly: Antiinflammatory activity in albino rat assessed as inhibition of carrageenan-induced paw edema at 100 mg/kg, po administered 1 hr prior to carrageenan-challenge measured after 2 hrs. The format is functional. Put shortly: as §1
Series [4] relates to Rattus norvegicus. Put plainly: Antiinflammatory activity in albino rat assessed as inhibition of carrageenan-induced paw edema at 100 mg/kg, po administered 1 hr prior to carrageenan-challenge measured after 3 hrs. Format: functional. Put shortly: as §1
The test system of series [5] is Rattus norvegicus. Put plainly: Ulcerogenic activity in fasted albino rat assessed as ulcer index at 100 mg/kg po administered qd for 3 days measured on day 4. The format is toxicity, organism-based. Set-up: dose 100 mg/kg, route oral. To be noted: in vivo, 72 h. In short, it runs like this: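 Albino rats of both sexes (120–150 g), five per group, fasted 20 h, then dosed orally in 1% Tween (test agents 100 mg/kg, celecoxib and diclofenac sodium 50 mg/kg). Feeding cycle: 2 h fast, 2 h feed, 20 h fast, repeated with doses on days 2 and 3. Ulcers scored 0–4. Ulcer index = %incidence/10 + mean ulcer number + mean severity.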

Series [6] deals with Rattus norvegicus. Description: Antiinflammatory activity in albino rat assessed as inhibition of carrageenan-induced paw edema at 50 mg/kg, po administered 1 hr prior to carrageenan-challenge measured after 3 hrs. Format: functional. Put shortly: as §1
Series [7] has as its system Rattus norvegicus. Put plainly: Antiinflammatory activity in albino rat assessed as inhibition of carrageenan-induced paw edema at 200 mg/kg, po administered 1 hr prior to carrageenan-challenge measured after 3 hrs. Format: functional. Put shortly:
(§2)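 Carrageenan rat paw oedema (albino rats of both sexes, 120–150 g), oral dosing in Tween 80 suspension 1 h before 50 µl 1% carrageenan sub-plantar injection. Inhibition read at 3 h over a three-dose series (50, 100, 200 mg/kg for test agents; 20, 50, 100 mg/kg for diclofenac sodium). IC50 given in mg/kg and µmol/kg.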

The subject of series [8] is Rattus norvegicus. Put plainly: Antiinflammatory activity in po dosed albino rat assessed as inhibition of carrageenan-induced paw edema administered 1 hr prior to carrageenan-challenge measured after 3 hrs. Format: functional, organism-based. Put shortly:
as §2

For series [9], the system named is Rattus norvegicus. Put plainly: Antiinflammatory activity in po dosed albino rat assessed as inhibition of carrageenan-induced paw edema administered 1 hr prior to carrageenan-challenge relative to diclophenac. The format is functional.
A further series is filed under the species Ovis aries. Put plainly: Selectivity ratio of IC50 for ovine COX2 to ovine COX1. In short, it runs like this:
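Ovine COX-1 and COX-2 inhibition measured with a commercial COX inhibitor screening kit following the Gierse et al. method. Selectivity expressed as the ratio IC50(COX-2)/IC50(COX-1).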

In the case of `N#Cc1c(Nc2ccc(Cl)cc2)nc(SCC(=O)Nn2c(COc3ccc(Cl)cc3Cl)nc3ccccc3c2=O)nc1-c1ccc(Cl)cc1`, the inhibition in vivo at 100 mg/kg came out at 46.1% with Rattus norvegicus [1], 54.5% with Rattus norvegicus [2], 61.4% in the series on Rattus norvegicus [3] and 64.9% in the series with Rattus norvegicus [4].
`N#Cc1c(-c2ccc(Cl)cc2)nc(SCC(=O)Nn2c(COc3ccc(Cl)cc3Cl)nc3ccccc3c2=O)[nH]c1=O`: the inhibition in vivo at 100 mg/kg in the series on Rattus norvegicus [1] was 61.5%; in the series with Rattus norvegicus [2], 63.6%; with Rattus norvegicus [3], 64.9%; in the series with Rattus norvegicus [4], 64.9%.
With `N#Cc1c(Nc2ccc(O)cc2)nc(SCC(=O)Nn2c(COc3ccc(Cl)cc3Cl)nc3ccccc3c2=O)nc1-c1ccccc1`, the inhibition in vivo at 100 mg/kg in the series with Rattus norvegicus [1] was determined as 61.5%; with Rattus norvegicus [2] it was 72.7%; in the series on Rattus norvegicus [3], 59.6%; in the series with Rattus norvegicus [4], 59.6%.
Turning to `N#Cc1c(Nc2ccccc2)nc(SCC(=O)Nn2c(COc3ccc(Cl)cc3Cl)nc3ccccc3c2=O)nc1-c1ccccc1`, the inhibition in vivo at 100 mg/kg in the series on Rattus norvegicus [1] amounted to 71.2%; with Rattus norvegicus [2] it was 77.3%; with Rattus norvegicus [3], 78.1%; in the series with Rattus norvegicus [4], 78.1%. Also, the UI with Rattus norvegicus [5] came out at 13.26.
In the case of `N#Cc1c(Cl)nc(SCC(=O)Nn2c(COc3ccc(Cl)cc3Cl)nc3ccccc3c2=O)nc1-c1ccc(O)cc1`, the inhibition in vivo at 100 mg/kg in the series on Rattus norvegicus [1] is 67.3%; with Rattus norvegicus [2] it was 72.7%; with Rattus norvegicus [3], 73.7%; in the series on Rattus norvegicus [4], 73.7%.
For `N#Cc1c(Nc2ccccc2)nc(SCC(=O)Nn2c(COc3ccc(Cl)cc3Cl)nc3ccccc3c2=O)nc1-c1ccc(Cl)cc1`, the inhibition in vivo at 100 mg/kg in the series on Rattus norvegicus [1] was determined as 36.5%; with Rattus norvegicus [2], 43.6%; in the series with Rattus norvegicus [3], 50.9%; in the series with Rattus norvegicus [4], 56.1%.
On to `Cn1c(SCC(=O)Nn2c(COc3ccc(Cl)cc3Cl)nc3ccccc3c2=O)nc(-c2ccc(Cl)cc2)c(C#N)c1=O`, for which the inhibition in vivo at 100 mg/kg with Rattus norvegicus [1] was 80.8%; in the series with Rattus norvegicus [2], 76.4%; in the series with Rattus norvegicus [3], 73.7%; with Rattus norvegicus [4], 73.7%.
On to `N#Cc1c(Nc2ccccc2)nc(SCC(=O)Nn2c(COc3ccc(Cl)cc3Cl)nc3ccccc3c2=O)nc1-c1ccc(O)cc1`, for which the inhibition in vivo at 100 mg/kg in the series on Rattus norvegicus [1] was determined as 90.4%; with Rattus norvegicus [2], 90.9%; in the series on Rattus norvegicus [3] it was 91.2%; in the series on Rattus norvegicus [4] it was 91.2%. Further, the inhibition in vivo at 50 mg/kg with Rattus norvegicus [6] came to 77.2%. In addition, the inhibition in vivo at 200 mg/kg in the series with Rattus norvegicus [7] is 96.5%. Also, the IC50 in the series with Rattus norvegicus [8] was found to be 81.31 mg/kg. Besides, the “inhibition (INH)” value in the series with Rattus norvegicus [9] is more than 90%. Further, the UI with Rattus norvegicus [5] stood at 11.38. Moreover, the Ratio IC50 in the series listed under Ovis aries was determined as 0.44.
Take `N#Cc1c(Nc2ccc(O)cc2)nc(SCC(=O)Nn2c(COc3ccc(Cl)cc3Cl)nc3ccccc3c2=O)nc1-c1ccc(Cl)cc1`: the inhibition in vivo at 100 mg/kg amounted to 71.2% with Rattus norvegicus [1], 90.9% with Rattus norvegicus [2], 91.2% in the series on Rattus norvegicus [3] and 91.2% in the series on Rattus norvegicus [4]. Further, the inhibition in vivo at 50 mg/kg with Rattus norvegicus [6] was 61.4%. In addition, in the series on Rattus norvegicus [7], the inhibition in vivo at 200 mg/kg turned out to be 96.5%. Besides, the IC50 in the series on Rattus norvegicus [8] came out at 83.36 mg/kg. Moreover, the “inhibition (INH)” value in the series on Rattus norvegicus [9] was more than 90%. Also, the UI in the series with Rattus norvegicus [5] stood at 14.43. For the same molecule, the Ratio IC50 in the series listed under Ovis aries worked out at 0.4.
As for `Cn1c(SCC(=O)Nn2c(COc3ccc(Cl)cc3Cl)nc3ccccc3c2=O)nc(-c2ccccc2)c(C#N)c1=O`, the inhibition in vivo at 100 mg/kg with Rattus norvegicus [1] came to 51.9%; in the series with Rattus norvegicus [2], 54.5%; with Rattus norvegicus [3] it was 59.6%; with Rattus norvegicus [4], 59.6%.
Take `N#Cc1c(-c2ccc(Cl)cc2)nc(SCC(=O)Nn2c(COc3ccc(Cl)cc3Cl)nc3ccccc3c2=O)n(Cc2ccccc2)c1=O`: the inhibition in vivo at 100 mg/kg with Rattus norvegicus [1] stood at 61.5%; with Rattus norvegicus [2] it was 72.7%; with Rattus norvegicus [3] it was 77.2%; with Rattus norvegicus [4] it was 77.2%. In addition, in the series on Rattus norvegicus [5], the UI is on record as 11.3.
On to `N#Cc1c(Nc2ccc(Cl)cc2)nc(SCC(=O)Nn2c(COc3ccc(Cl)cc3Cl)nc3ccccc3c2=O)nc1-c1ccccc1`, for which the inhibition in vivo at 100 mg/kg in the series with Rattus norvegicus [1] was 51.9%; in the series with Rattus norvegicus [2], 54.5%; in the series on Rattus norvegicus [3] it was 57.9%; with Rattus norvegicus [4] it was 59.6%.
For `N#Cc1c(-c2ccc(O)cc2)nc(SCC(=O)Nn2c(COc3ccc(Cl)cc3Cl)nc3ccccc3c2=O)[nH]c1=O`, in that order: 61.5%, 63.6%, 68.4% and 68.4%.
For `N#Cc1c(Nc2ccc(Cl)cc2)nc(SCC(=O)Nn2c(COc3ccc(Cl)cc3Cl)nc3ccccc3c2=O)nc1-c1ccc(O)cc1`, the inhibition in vivo at 100 mg/kg with Rattus norvegicus [1] was 65.4%; in the series with Rattus norvegicus [2] it was 72.7%; in the series on Rattus norvegicus [3], 77.2%; in the series with Rattus norvegicus [4] it was 79%. Also, the UI in the series on Rattus norvegicus [5] is listed as 12.08.
With `N#Cc1c(-c2ccc(O)cc2)nc(SCC(=O)Nn2c(COc3ccc(Cl)cc3Cl)nc3ccccc3c2=O)n(Cc2ccccc2)c1=O`, the inhibition in vivo at 100 mg/kg in the series with Rattus norvegicus [1] is 51.9%; with Rattus norvegicus [2] it was 54.5%; in the series on Rattus norvegicus [3], 56.1%; in the series on Rattus norvegicus [4], 61.4%.
As for `N#Cc1c(Nc2ccc(O)cc2)nc(SCC(=O)Nn2c(COc3ccc(Cl)cc3Cl)nc3ccccc3c2=O)nc1-c1ccc(O)cc1`, the inhibition in vivo at 100 mg/kg in the series with Rattus norvegicus [1] was found to be 80.8%; in the series with Rattus norvegicus [2], 86.4%; with Rattus norvegicus [3], 86.8%; in the series on Rattus norvegicus [4], 86.8%. Moreover, the inhibition in vivo at 50 mg/kg in the series on Rattus norvegicus [6] was 56.1%. The inhibition in vivo at 200 mg/kg in the series with Rattus norvegicus [7] was determined as 91.2%. The IC50 in the series with Rattus norvegicus [8] was found to be 88.27 mg/kg. In the series on Rattus norvegicus [9], the “inhibition (INH)” value is listed as more than 90%. In addition, the UI in the series on Rattus norvegicus [5] worked out at 14.22. The Ratio IC50 in the series listed under Ovis aries amounted to 7.3.
With `Cn1c(SCC(=O)Nn2c(COc3ccc(Cl)cc3Cl)nc3ccccc3c2=O)nc(-c2ccc(O)cc2)c(C#N)c1=O`, the inhibition in vivo at 100 mg/kg in the series with Rattus norvegicus [1] turned out to be 76.9%; in the series with Rattus norvegicus [2] it was 80%; in the series with Rattus norvegicus [3], 86%; in the series with Rattus norvegicus [4], 86%. The inhibition in vivo at 50 mg/kg in the series on Rattus norvegicus [6] is 70.4%. Also, in the series on Rattus norvegicus [7], the inhibition in vivo at 200 mg/kg came to 97.8%. For the same molecule, the IC50 in the series on Rattus norvegicus [8] turned out to be 82.89 mg/kg. The “inhibition (INH)” value in the series with Rattus norvegicus [9] is recorded as more than 90%. The UI with Rattus norvegicus [5] is on record as 11.22. Further, in the series filed under Ovis aries, the Ratio IC50 was determined as 0.62.
Take `N#Cc1c(-c2ccccc2)nc(SCC(=O)Nn2c(COc3ccc(Cl)cc3Cl)nc3ccccc3c2=O)n(Cc2ccccc2)c1=O`: the inhibition in vivo at 100 mg/kg in the series on Rattus norvegicus [1] is 76%; with Rattus norvegicus [2], 77.3%; with Rattus norvegicus [3], 79%; in the series with Rattus norvegicus [4] it was 79%. Moreover, the UI in the series with Rattus norvegicus [5] is on record as 10.9.
`O=C(CSc1nc(-c2ccc(Cl)cc2)c(C(=O)O)c(=O)[nH]1)Nn1c(COc2ccc(Cl)cc2Cl)nc2ccccc2c1=O`: the inhibition in vivo at 100 mg/kg came out at 51.9% in the series with Rattus norvegicus [1], 58.2% in the series on Rattus norvegicus [2], 61.4% in the series on Rattus norvegicus [3] and 61.4% in the series on Rattus norvegicus [4].
Take `O=C(CSc1nc(-c2ccccc2)c(C(=O)O)c(=O)[nH]1)Nn1c(COc2ccc(Cl)cc2Cl)nc2ccccc2c1=O`: the inhibition in vivo at 100 mg/kg with Rattus norvegicus [1] turned out to be 61.5%; in the series with Rattus norvegicus [2], 69.1%; in the series on Rattus norvegicus [3] it was 68.4%; in the series on Rattus norvegicus [4], 64.9%.
Taken in the same sequence, the figures for `O=C(CSc1nc(-c2ccc(O)cc2)c(C(=O)O)c(=O)[nH]1)Nn1c(COc2ccc(Cl)cc2Cl)nc2ccccc2c1=O` were 32.7%, 36.4%, 38.6% and 38.6%.
Taken in the same sequence, the figures for `N#Cc1c(Cl)nc(SCC(=O)Nn2c(COc3ccc(Cl)cc3Cl)nc3ccccc3c2=O)nc1-c1ccccc1` were 53.9%, 60%, 66.7% and 68.4%.
In the case of `N#Cc1c(Cl)nc(SCC(=O)Nn2c(COc3ccc(Cl)cc3Cl)nc3ccccc3c2=O)nc1-c1ccc(Cl)cc1`, the inhibition in vivo at 100 mg/kg was found to be 61.5% in the series with Rattus norvegicus [1], 63.6% with Rattus norvegicus [2], 68.4% in the series with Rattus norvegicus [3] and 68.4% with Rattus norvegicus [4].
